Laboratory results as given in PubChem BioAssay AID651608 (The Scripps Research Institute Molecular Screening Center, 2012).
The list shows a part of the results. Activity calls are given as the source filed them.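 Rule for the calls: active = average inhibition over triplicates above the hit cutoff set in the earlier primary screen (cut at about 25% in these data); inactive = the rest.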

molecular target: ADP-ribosylation factor GTPase-activating protein 1 (Rattus norvegicus) (UniProt Q62848); assay: ARFGAP1 inhibitor hit confirmation, biochemical, fluorescence polarization, triplicate (AID 651608); conditions: ARFGAP1-stimulated ARF1 GTP hydrolysis, GDP tracer FP; at 16.5 µM; stronger effect = higher value;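 note: 0% = Arfgap1 plus ARF1-GTP with DMSO and 100% = wells lacking Arfgap1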
Outline: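 Material: rat Arfgap1 GAP domain (residues 1-136) acting on human ARF1 Δ1-17. Medium: HEPES-based assay buffer at pH 7.5. Dosing: 16.5 µM, one dose. Incubation: 20 min compound–enzyme pre-incubation, 120 min hydrolysis at 25 °C, 60 min detection. Technique: GDP tracer fluorescence polarization. Benchmarks: high control wells lacking Arfgap1. Repeats: three replicates.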

Sequence of ADP-ribosylation factor GTPase-activating protein 1 (Rattus norvegicus) (Q62848 whole entry, looked up, the tested form may be a part): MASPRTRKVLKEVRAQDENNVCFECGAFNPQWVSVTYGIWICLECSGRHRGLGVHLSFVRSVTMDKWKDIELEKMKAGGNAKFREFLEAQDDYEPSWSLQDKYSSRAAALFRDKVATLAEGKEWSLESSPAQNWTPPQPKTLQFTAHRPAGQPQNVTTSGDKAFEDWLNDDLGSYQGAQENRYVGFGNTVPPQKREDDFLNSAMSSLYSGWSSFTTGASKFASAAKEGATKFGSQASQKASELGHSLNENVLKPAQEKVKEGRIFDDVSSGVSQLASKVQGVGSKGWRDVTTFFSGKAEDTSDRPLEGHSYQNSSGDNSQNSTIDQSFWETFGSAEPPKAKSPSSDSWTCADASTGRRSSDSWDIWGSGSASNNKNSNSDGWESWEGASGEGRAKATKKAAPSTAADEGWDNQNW

| Compound | inhibition |
| --- | --- |
| Cc1ccc2nc(N3C(=O)C(O)=C(C(=O)c4ccco4)C3c3cccc(O)c3)sc2c1 (configuration not stated) | 18.3% (inactive) |
| O=C(O)CCn1cc(/C=C/C(=O)c2ccc(Cl)cc2)c(-c2cccc(Br)c2)n1 | -2.84% (inactive) |
| COc1ccc(NC(=O)c2cn(-c3ccccc3)nc2SC)cc1 | 18.4% (inactive) |
| COc1ccc(-c2csc(Nc3ccc(O)cc3)n2)cc1 | 4.53% (inactive) |
| COCCNc1cc(-c2ccccc2)nc2cc(-c3cccc(F)c3)nn12 | 10.8% (inactive) |
| COc1ccc(C(CNC(=O)c2cccc(S(=O)(=O)Nc3ccccc3Cl)c2)N2CCOCC2)cc1 (configuration not stated) | 4.17% (inactive) |
| COC(=O)c1cc2c(c3c4ccccc4n(S(=O)(=O)c4cccc(C)c4)c13)C(=O)N(Cc1ccccc1)C2 | -0.32% (inactive) |
| O=C(Nc1cccc(-c2nc3ccccc3[nH]2)c1)c1ccc(C(=O)Nc2cccc(-c3nc4ccccc4[nH]3)c2)cc1 | 60.7% (active) |
| CC(C)CCSc1ncnc2c1oc1nc3c(cc12)COC(C)(C)C3 | 1.56% (inactive) |
| CCNS(=O)(=O)c1ccc(NC(=O)Nc2cccc(C(F)(F)F)c2)cc1 | 18.2% (inactive) |
| CCO[C@@H]1OC(C(N)=O)=C[C@H](c2ccc(Br)cc2)[C@H]1CCCO | 0.74% (inactive) |
| Cc1ccc(-n2ncc3c2ncn2nc(-c4ccco4)nc32)c(C)c1 | 3.31% (inactive) |
| CCN(CC)c1ccc(NC(=O)CN2CCN(c3ccccn3)CC2)cc1 | -5.51% (inactive) |
| O=C(NC1CCCCC1)c1ccc(CNc2c(N3CCOCC3)c(=O)c2=O)cc1 | -1.66% (inactive) |
| Cc1ccc2nc(SCC(=O)N3CC(C)OC(C)C3)nc(=O)n2c1 (configuration not stated) | 90.3% (active) |
| COc1ccc(CNC(=O)C(Cc2ccccc2)n2cccc2)cc1 (configuration not stated) | 2% (inactive) |
| O=C(O)CSCc1ccc(C(=O)O)o1 | 5.16% (inactive) |
| COc1ccc(-n2nc3c(N4CCC(C(=O)NCc5ccccc5)CC4)nnc(C)c3c2C)cc1 | 44% (active) |
| c1ccc(-c2cc(-c3nnc4sc(-c5ccccn5)nn34)[nH]n2)cc1 | 36.3% (active) |
| O=C(/C=C/c1cn(-c2ccccc2)nc1-c1ccc2c(c1)OCCO2)NCCCN1CCOCC1 | 13% (inactive) |
| COc1ccc(/C=C2\SC(=S)N(CCCC(=O)NC3CCCC3)C2=O)cc1OC | -4.01% (inactive) |
| COc1ccc(Cl)cc1NC(=O)Cn1nc(-c2ccc(C)cc2)n(C)c1=S | 1.54% (inactive) |
